Experimental data reported in ChEMBL document CHEMBL5029189, “Development of a 1,2,4-Triazole-Based Lead Tankyrase Inhibitor: Part II” (J Med Chem, 2021).
Activity calls are given as the source filed them. The rule behind the calls is not given here.

What was measured:
[1] = Inhibition of Wnt/beta-catenin signaling pathway in HEK293T cells incubated for 24 hrs by dual-Glo luciferase assay; type: cell-based; conditions: Homo sapiens, HEK-293T
Procedure, shortened: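 Luciferase-based WNT/β-catenin pathway reporter in human HEK293 cells, run as in earlier work with a reference tankyrase inhibitor included. Each concentration tested in triplicate. IC50 derived by curve fitting, with T/F-tests applied to the fit.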

Salmonella typhimurium [2] = experiment: Genotoxicity in Salmonella typhimurium TA98 in presence of rat liver S9 fraction by Ames test; type: toxicity, organism-based; conditions: salmonella enterica subsp. enterica serovar typhimurium
Salmonella typhimurium [3] = experiment: Genotoxicity in Salmonella typhimurium TA100 in presence of rat liver S9 fraction by Ames test; type: toxicity, organism-based; conditions: salmonella enterica subsp. enterica serovar typhimurium
[4] = Apparent permeability across apical to basolateral side in human Caco-2 cells at 10 uM incubated for 120 mins by LC-MS/MS analysis; type: ADME, cell-based
[5] = Metabolic stability in mouse liver microsomes assessed as intrinsic clearance measured per mg protein incubated up to 60 mins in presence of NADPH by UPLC-MS/MS analysis; type: ADME, Microsome; conditions: read-out: CLH
[6] = Metabolic stability in human liver microsomes assessed as intrinsic clearance measured per mg protein incubated up to 60 mins in presence of NADPH by UPLC-MS/MS analysis; type: ADME, Microsome
COLO 320DM [7] = experiment: Inhibition of Wnt/beta-catenin signaling pathway in human COLO 320DM cells assessed as reduction in APCDD1 level qRT-PCR analysis; type: cell-based; conditions: dose 0.1-100 nM
COLO 320DM [8] = experiment: Inhibition of Wnt/beta-catenin signaling pathway in human COLO 320DM cells assessed as reduction in AXIN2 level qRT-PCR analysis; type: cell-based; conditions: dose 0.1-100 nM
[9] = molecular target: T1, Nuclear receptor subfamily 1 group I member 2 (Homo sapiens, UniProt O75469); experiment: Inhibition of PXR (unknown origin) at 100 uM
T1 sequence (O75469 whole entry): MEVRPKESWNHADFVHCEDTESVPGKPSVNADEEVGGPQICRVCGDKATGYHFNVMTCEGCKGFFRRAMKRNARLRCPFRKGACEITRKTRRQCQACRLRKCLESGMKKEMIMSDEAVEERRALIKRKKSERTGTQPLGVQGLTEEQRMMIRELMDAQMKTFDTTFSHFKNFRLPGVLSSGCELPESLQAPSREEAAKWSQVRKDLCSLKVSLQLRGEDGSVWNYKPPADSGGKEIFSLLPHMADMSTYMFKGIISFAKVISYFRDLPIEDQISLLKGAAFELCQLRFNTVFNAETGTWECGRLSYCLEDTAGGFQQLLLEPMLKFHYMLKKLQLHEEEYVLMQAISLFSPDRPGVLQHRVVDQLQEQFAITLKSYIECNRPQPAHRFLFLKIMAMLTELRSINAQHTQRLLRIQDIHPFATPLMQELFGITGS

COLO 320DM [10] = experiment: Inhibition of Wnt/beta-catenin signaling pathway in human COLO 320DM cells assessed as reduction in cytoplasmic beta-catenin level at 0.1 to 100 nM by immunoblot analysis; type: cell-based; conditions: dose 0.1-100 nM
COLO 320DM [11] = experiment: Inhibition of Wnt/beta-catenin signaling pathway in human COLO 320DM cells assessed as stabilization of AXIN2 at 0.1 to 100 nM by immunoblot analysis; type: cell-based; conditions: dose 0.1-100 nM
COLO 320DM [12] = experiment: Inhibition of Wnt/beta-catenin signaling pathway in human COLO 320DM cells assessed as reduction in DKK1 level qRT-PCR analysis; type: cell-based; conditions: dose 0.1-100 nM
COLO 320DM [13] = experiment: Inhibition of Wnt/beta-catenin signaling pathway in human COLO 320DM cells assessed as reduction in nuclear beta-catenin level at 0.1 to 100 nM by immunoblot analysis; type: cell-based; conditions: dose 0.1-100 nM
COLO 320DM [14] = experiment: Inhibition of Wnt/beta-catenin signaling pathway in human COLO 320DM cells assessed as reduction in NKD1 level qRT-PCR analysis; type: cell-based; conditions: dose 0.1-100 nM
COLO 320DM [15] = experiment: Inhibition of Wnt/beta-catenin signaling pathway in human COLO 320DM cells assessed as effect on TNKS1/2 level by immunoblot analysis; type: cell-based; conditions: dose 0.1-100 nM
COLO 320DM [16] = experiment: Inhibition of Wnt/beta-catenin signaling pathway in human COLO 320DM cells assessed as stabilization of AXIN1 at 0.1 to 100 nM by immunoblot analysis; type: cell-based; conditions: dose 0.1-100 nM

Structure (SMILES): CCOc1ccc(-c2nnc([C@H]3C[C@H](NC(=O)c4ccnc5cccnc45)C3)n2-c2ccccc2F)nc1
- IC50 [1]: 0.63 nM

Structure (SMILES): CCOc1ccc(-c2nnc([C@H]3C[C@H](NC(=O)c4ccccn4)C3)n2-c2ccccc2F)nc1
- Activity (Salmonella typhimurium [2]): Non-Toxic
- Activity (Salmonella typhimurium [3]): Non-Toxic
- Papp A→B at 2 h, 10 µM [4]: 39.5 ×10⁻⁶ cm/s
- microsomal CLint [5]: 27 µL/min/mg
- microsomal CLint [6]: < 5 µL/min/mg

Structure (SMILES): CCOc1ccc(-c2nnc([C@H]3C[C@H](NC(=O)c4ccnc5cc(F)cnc45)C3)n2-c2ccccc2F)nc1
- IC50 [1]: 0.17 nM

Structure (SMILES): CCOc1ccc(-c2nnc([C@H]3C[C@H](NC(=O)c4cccc5nccnc45)C3)n2-c2ccccc2F)nc1
- Activity (Salmonella typhimurium [2]): Non-Toxic
- inhibition (COLO 320DM [7]): Dose-Dependent Effect
- Activity (Salmonella typhimurium [3]): Non-Toxic
- inhibition (COLO 320DM [8]): Dose-Dependent Effect
- IC50 [9]: Not Active
- inhibition (COLO 320DM [10]): Active
- inhibition (COLO 320DM [11]): Active
- inhibition (COLO 320DM [12]): Dose-Dependent Effect
- inhibition (COLO 320DM [13]): Active
- inhibition (COLO 320DM [14]): Dose-Dependent Effect
- inhibition (COLO 320DM [15]): Dose-Dependent Effect
- inhibition (COLO 320DM [16]): Active
